According to article PMC2229322 (The Journal of General Physiology, 1996):

What was measured:
[1] = test system: 391C Shaker K+ channel with intact N-type inactivation (Sh +); assay: N-type inactivation of intact; assay type: cell-based, Drosophila; details: for effect of 391C modification on N-type inactivation current: voltage jump -80 to 0 mV, 50 ms, complete modification (Fig. 2)
Method in brief: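 Inside-out patches from HEK293 cells expressing channels with intact N-terminus, stepped -80 to 0 mV. Inactivation gate removed by internal trypsin perfusion. Traces normalised to the mean current of the last 20 ms after trypsin. Ag+ 20 nM for 2 min applied; completeness checked by pulsing at 0.25 Hz.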

[2] = target: E395C mutant Shaker K+ channel (Drosophila melanogaster, UniProt P08510, C301S/C308S/DEL6-46/E395C/T449V); assay: Sensitivity of E395C to internal open channel blockers; assay type: cell-based; details: internal open channel blocker
[3] = test system: cysteine mutants (380-398) of the S4-S5 linker, ShA Shaker K+ channel; assay: Chemical modification of cysteine mutants of the S4-S5 linker; assay type: cell-based, Drosophila; details: positions with large current reduction
Method in brief: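 Cysteine-substituted channels in inside-out patches from transfected HEK293 cells, pH 7.4 solutions. Thiol reagents applied internally; completeness of modification followed by pulsing at 0.25 Hz. Conditions: MMTS 2 mM, 1 min; Ag+ 20 nM, 2 min; MTSEA 100 µM, 30 s.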

[4] = test system: 391C ShA Shaker K+ channel; assay: Rate of chemical modification of 391C; assay type: cell-based, Drosophila; details: MTSET
[5] = test system: 382C ShA Shaker K+ channel; assay: Chemical modification of 382C; assay type: cell-based, Drosophila; details: vs 381C, toward more positive voltages (Fig. 7 C and E)
[6] = test system: 381C ShA Shaker K+ channel; assay: Chemical modification of 381C; assay type: cell-based, Drosophila; details: for slope (time constant x [MTSET]) of current reduction: 381C
Method in brief: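 Inside-out patches from transfected HEK293 cells; […] to 0 mV from -100 mV holding. Computer-controlled reagent pulses of 1 or 2 s began ~500 ms after step onset; sampled 5 kHz, filtered 1 kHz. Time axis normalised to reagent concentration; current reduction fitted to single exponentials. Frequency runs alternated -100 with 0 or +60 mV, equal time at each.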

Shaker K+ channel = details: intracellular application; ref Choi et al., 1991; cited from earlier work
K+ channels = assay: Test of perfusion change by TEA blockade; assay type: cell-based; details: internal TEA; reflects time course of solution change by perfusion system
Method in brief: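 Rapid internal solution exchange on excised patches via a computer-controlled solenoid perfusion system. Exchange speed assessed by applying TEA.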

[7] = test system: NH2-terminal deletion mutant Shaker K+ channel; details: ref Zagotta et al., 1990; cited from earlier work
[8] = Net charge of ball peptides; assay type: physicochemical; details: COOH terminal amidated, NH2 terminal positively charged

Compound: [Ag+] [Ag+, silver]
- additional effect of 391C modification on tethered ball ([1]; Ag+ 20 nM for 2 min (Fig. 2)): additional ef- fect on the association rate
- effect of 391C modification on N-type inactivation current [1]: increase in the steady- state current level without much change in the peak current

Compound: CCCCCCCCCC[N+](CC)(CC)CC [C10-TEA, de- cyltriethylammonium]
- affinity of E395C mutant compared with wild-type channel [2]: reduced fourfold

Compound: CSS(C)(=O)=O [MMTS, Methyl methanethiosulfonate]
- effect of 391C modification on N-type inactivation current [1]: increase in the steady- state current level without much change in the peak current

Compound: C[N+](C)(C)CCSS(C)(=O)=O [MTSET, [(2-trimethylammoniuin)ethyl]methanethiosulfonate]
- reactivity of positions 389 and 397 [3]: only very slowly reactive
- total current after modification of A391C [4]: no reduction in the total current
- voltage dependence of modification rate of 391C ([4]; Fig. 6C): higher at positive voltages
- effect of 391C modification on N-type inactivation current [1]: parallel increase of the steady state and the peak current
- shift of voltage dependence of gating and modification for 382C [5]: ~ 50 mV
- rate of modification of 381C with rapidly switching stimulus ([6]; 50 10-ms pulses vs 5 100-ms pulses, -100 to 0 mV): about threefold faster
- slope (time constant x [MTSET]) of current reduction ([6]; MTSET, 0 mV (Fig. 7B)): 0.33 mM·s
- slope (time constant x [MTSET]) of current reduction ([6]; MTSET, -120 mV (Fig. 7B)): 2.47 mM·s
- current reduction by modification of 381C ([6]; MTSET, Fig. 7 A and B): > 80%

Compound: CC[N+](CC)(CC)CCSS(C)(=O)=O [MTSTEA, [(2-triethylammonium)ethyl] methanethiosulfonate]
- effect of 391C modification on N-type inactivation current [1]: qualitatively similar results

Compound: CC[N+](CC)(CC)CC [TEA, tetraethylammonium]
- affinity of E395C mutant compared with wild-type channel [2]: reduced fourfold
- effect on N-type inactivation (Shaker K+ channel): slows down N-type inactivation
- time constant of TEA blockade observed (K+ channels): ~ 10 ms

Compound: MAAVAGLYGLGEDRQHRKKQ [Shaker ball peptide]
- reconstitution of fast inactivation by intracellular application [7]: effectively reconsti- tuted
- net charge [8]: +3

Compound: Trypsin
- effect of removing the inactivation gate ([1]; 0.0025% trypsin perfused on inside-out patch (Fig. 2A)): larger non-inactivated current level
